Measured values from different studies.
Each line is one published result; the experiments were not run side by side.
Effect on: cell growth or viability

Cc1ccc(CN2C(=O)C(=Nc3cccc(C)c3)c3ccccc32)cc1
IC50 (L02; MTT; 48 h): 10300 nM

C[C@H]1CN(C)CCN1c1nccc(-c2noc3c2CCC[C@@]32CCCc3sc(N)c(C#N)c32)n1
EC50 (BaF3; 72 h): 479 nM

Cc1ncsc1-c1ccc(CNC(=O)[C@@H]2C[C@@H](O)CN2C(=O)[C@@H](NC(=O)COCCOCCOCCNC(=O)C[C@@H]2N=C(c3ccc(Cl)cc3)c3c(sc(C)c3C)-n3c(C)nnc32)C(C)(C)C)cc1
IC90 (HCC1806; MTT; 6 days): 810 nM

Cc1nc(Nc2ncc(C(=O)Nc3c(C)cccc3Cl)s2)cc(N2CC[C@H](O)C2)n1
inhibition (REH; ATP luminescence; 10 µM, 72 h): 32%

C[C@H]1CNCCN1c1nccc(-c2noc([C@@]3(C)CCCc4sc(N)c(C#N)c43)n2)n1
EC50 (BaF3; 72 h): 1580 nM

O=C1Nc2ccccc2C1=Nc1ccccc1Br
IC50 (L02; MTT; 48 h): 31400 nM

C[C@H](Nc1ccc2c(c1)OCCn1cc(N3C(=O)OC[C@H]3C(F)F)nc1-2)C(N)=O
EC50 (MFM-223; ATP luminescence; 5 days): 1390 nM

C[C@H](Oc1nccc(-c2noc3c2CCC[C@@]32CCCc3sc(N)c(C#N)c32)n1)[C@@H]1CCCN1C
EC50 (BaF3; 72 h): 42 nM

Cc1ccc(CN2C(=O)C(=Nc3c(C(C)C)cccc3C(C)C)c3ccccc32)cc1
IC50 (L02; MTT; 48 h): 177000 nM
